Reference: ChEMBL document CHEMBL1124416, “5-(1-piperazinyl)-1H-1,2,4-triazol-3-amines as antihypertensive agents” (1989)

Experiments:
[1] = species on record: Rattus norvegicus; assay type: functional, Artery; conditions: dose 100 mg/kg; route oral
[2] = test system: Rattus norvegicus; assay: Assessment of antihypertensive activity at 100 mg/kg administered perorally by measuring the heart rate in rats; assay type: functional; conditions: route oral
[3] = test system: Rattus norvegicus; assay: The antihypertensive activity was assessed by measuring the heart rate in rats when administered at 10 mg/kg; assay type: functional
Procedure, shortened: (§1)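 16-week-old male SH rats (Okamoto) were dosed by oral gavage in 3% starch in normal saline (2 mL/kg), plus an oral saline load of 25 mL/kg. They were redosed at 24 h without the saline load. MABP and HR were taken by direct femoral arterial puncture under local anesthesia 4 h after the second dose. HR was rounded to 10 bpm.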

[4] = test system: Rattus norvegicus; assay: The antihypertensive activity was assessed by measuring the mean arterial blood pressure in rats when administered at 10 mg/kg; assay type: functional
Procedure, shortened: as §1

[5] = test system: Rattus norvegicus; assay: The antihypertensive activity was assessed by measuring the mean arterial blood pressure in rats when administered at 50 mg/kg; assay type: functional
Procedure, shortened: as §1

[6] = test system: Rattus norvegicus; assay: The antihypertensive activity was assessed by measuring the heart rate in rats when administered at 50 mg/kg; assay type: functional
Procedure, shortened: as §1

[7] = test system: Rattus norvegicus; assay: The antihypertensive activity at 100 mg/kg administered perorally was assessed by measuring the mean arterial blood pressure (MABP) in rats; assay type: functional; conditions: route oral
Procedure, shortened: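 Male SH rats (Okamoto, 16 weeks old) got 100 mg/kg by oral gavage in 3% starch in normal saline (2 mL/kg), then an oral 25 mL/kg saline load. They were redosed at 24 h without the load. MABP and HR were taken by direct femoral arterial puncture under local anesthesia 4 h after the second dose, in one to three rats per compound. Active: one rat reduced to 116 mmHg, or a two-rat average reduced to 122 mmHg.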

[8] = test system: Rattus norvegicus; assay: The antihypertensive activity was assessed by measuring the heart rate in rats when administered at 30 mg/kg; assay type: functional
Procedure, shortened: as §1

[9] = test system: Rattus norvegicus; assay: The antihypertensive activity was assessed by measuring the mean arterial blood pressure in rats when administered at 30 mg/kg; assay type: functional
Procedure, shortened: as §1

`Nc1n[nH]c(N2CCN(CCCOc3ccccc3)CC2)n1` showed an MABP [1] of 89 mmHg and an HR [2] of 310 beats min-1.
`Nc1n[nH]c(N2CCN(CC3CC3)CC2)n1` showed an MABP [1] of 104 mmHg and an HR [2] of 390 beats min-1.
`Cc1cccc(CN2CCN(c3n[nH]c(N)n3)CC2)c1` gave an MABP [1] of 132 mmHg and an HR [2] of 440 beats min-1.
With `CCCCc1ccc(CN2CCN(c3n[nH]c(N)n3)CC2)cc1` the MABP [1] was 136 mmHg and the HR [2] was 360 beats min-1.
For `CC(=O)N1CCN(c2n[nH]c(N)n2)CC1`, the MABP [1] was 142 mmHg and the HR [2] was 440 beats min-1.
Work on `Cl.Cl.Nc1n[nH]c(N2CCN(Cc3cccc4ccccc34)CC2)n1` yielded an MABP [1] of 133 mmHg and an HR [2] of 350 beats min-1.
Work on `C=CCN1CCN(c2nc(N)n[nH]2)CC1` yielded an MABP [1] of 96 mmHg and an HR [2] of 360 beats min-1.
`Nc1n[nH]c(N2CCN(Cc3ccc(F)cc3Cl)CC2)n1` showed an MABP [1] of 145 mmHg and an HR [2] of 410 beats min-1.
Compound `Nc1n[nH]c(N2CCN(CCNCc3ccncc3)CC2)n1` has an MABP [1] of 144 mmHg and an HR [2] of 440 beats min-1.
For `Nc1n[nH]c(N2CCN(C(=O)c3ccco3)CC2)n1`, the MABP [1] was 142 mmHg and the HR [2] was 410 beats min-1.
`COc1ccc(CN2CCN(c3n[nH]c(N)n3)CC2)c(OC)c1OC` gave an MABP [1] of 147 mmHg and an HR [2] of 420 beats min-1.
Compound `Nc1n[nH]c(N2CCN(c3ccc(F)cc3)CC2)n1` has an MABP [1] of 151 mmHg and an HR [2] of 420 beats min-1.
Compound `Nc1n[nH]c(N2CCN(c3ccccc3)CC2)n1` has an MABP [1] of 128 mmHg and an HR [2] of 340 beats min-1.
`Nc1n[nH]c(N2CCN(Cc3ccc(F)cc3)CC2)n1` showed an MABP [1] of 97 mmHg and an HR [2] of 360 beats min-1.
For `CN(C)CCCN1CCN(c2n[nH]c(N)n2)CC1`, the MABP [1] was 140 mmHg and the HR [2] was 420 beats min-1.
In the case of `Clc1cccc(Cl)c1NC1=NCCN1` [CLONIDINE], the MABP [1] is reported as 102 mmHg and the HR [2] is reported as 180 beats min-1.
In the case of `Nc1n[nH]c(N2CCN(CCc3ccccc3)CC2)n1`, the MABP [1] is reported as 77 mmHg, the HR [3] is reported as 440 beats min-1 and the HR [2] is reported as 330 beats min-1. For the same compound, the MABP [4] was 142 mmHg.
`Nc1n[nH]c(N2CCN(C/C=C/c3ccccc3)CC2)n1` was tested, and the MABP [1] was 101 mmHg and the HR [2] was 430 beats min-1.
Compound `Nc1n[nH]c(N2CCN(Cc3ccccc3[N+](=O)[O-])CC2)n1` has an MABP [1] of 135 mmHg and an HR [2] of 430 beats min-1.
`CN(C)c1ccc(CN2CCN(c3n[nH]c(N)n3)CC2)cc1` was tested, and the MABP [5] was 129 mmHg, the HR [6] was 440 beats min-1 and the MABP [1] was 111 mmHg. The HR [2] was 380 beats min-1.
For `CC(c1ccccc1)N1CCN(c2n[nH]c(N)n2)CC1` (stereo unspecified), the MABP [1] was 136 mmHg and the HR [2] was 370 beats min-1.
With `Nc1n[nH]c(N2CCN(CC3CCCCC3)CC2)n1` the MABP [1] was 123 mmHg and the HR [2] was 420 beats min-1.
`Cc1ccccc1CN1CCN(c2n[nH]c(N)n2)CC1` gave an MABP [1] of 131 mmHg and an HR [2] of 410 beats min-1.
With `Cc1ccc(CN2CCN(c3n[nH]c(N)n3)CC2)cc1` the MABP [5] was 70 mmHg, the HR [6] was 350 beats min-1 and the MABP [1] was 112 mmHg. It also gave an HR [2] of 340 beats min-1.
Work on `COc1ccccc1N1CCN(c2n[nH]c(N)n2)CC1` yielded an MABP [1] of 157 mmHg and an HR [2] of 440 beats min-1.
With `Nc1n[nH]c(N2CCN(Cc3ccc4ccccc4n3)CC2)n1` the MABP [1] was 121 mmHg and the HR [2] was 440 beats min-1.
In the case of `CN(C)c1ccc(CN2CCN(c3n[nH]c(N)n3)CC2)cc1Br`, the MABP [1] is reported as 116 mmHg and the HR [2] is reported as 320 beats min-1.
With `Br.Br.Nc1n[nH]c(N2CCNCC2)n1` the MABP [1] was 92 mmHg and the HR [2] was 410 beats min-1.
`Nc1n[nH]c(N2CCN(Cc3ccccc3F)CC2)n1` gave an MABP [5] of 79 mmHg, an HR [6] of 330 beats min-1 and an MABP [1] of 97 mmHg. It also gave an HR [2] of 350 beats min-1.
`Nc1n[nH]c(N2CCN(C(c3ccccc3)c3ccc(Cl)cc3)CC2)n1` (stereo unspecified) was tested, and the MABP [1] was 115 mmHg and the HR [2] was 350 beats min-1.
`CN1CCN(c2n[nH]c(N)n2)CC1` showed an MABP [5] of 133 mmHg, an HR [6] of 440 beats min-1 and an MABP [1] of 116 mmHg. For the same compound, the HR [7] was 400 beats min-1.
Compound `Nc1ccc(CN2CCN(c3n[nH]c(N)n3)CC2)cc1` has an MABP [1] of 109 mmHg and an HR [2] of 380 beats min-1.
Work on `CC(C)(C)c1ccc(C(=O)N2CCN(c3n[nH]c(N)n3)CC2)cc1` yielded an MABP [1] of 141 mmHg and an HR [2] of 400 beats min-1.
`Cc1ccc(C)c(CN2CCN(c3n[nH]c(N)n3)CC2)c1` gave an MABP [1] of 139 mmHg and an HR [2] of 400 beats min-1.
Work on `Nc1n[nH]c(N2CCN(Cc3c(Cl)cccc3Cl)CC2)n1` yielded an MABP [1] of 140 mmHg and an HR [2] of 400 beats min-1.
In the case of `Nc1n[nH]c(N2CCN(Cc3ccccc3)CC2)n1`, the MABP [1] is reported as 102 mmHg, the HR [3] is reported as 400 beats min-1 and the HR [2] is reported as 360 beats min-1. It also gave an MABP [4] of 118 mmHg.
With `CN(C)c1ccc(CN2CCN(c3n[nH]c(N)n3)CC2)c(Cl)c1` the MABP [1] was 120 mmHg and the HR [2] was 400 beats min-1.
Compound `CC(C)C(=O)N1CCN(c2n[nH]c(N)n2)CC1` has an MABP [1] of 141 mmHg and an HR [2] of 410 beats min-1.
In the case of `Nc1n[nH]c(N2CCN(Cc3cccc(C(F)(F)F)c3)CC2)n1`, the MABP [1] is reported as 129 mmHg and the HR [2] is reported as 390 beats min-1.
In the case of `Nc1n[nH]c(N2CCN(c3ccccn3)CC2)n1`, the MABP [1] is reported as 133 mmHg and the HR [2] is reported as 430 beats min-1.
In the case of `COc1cc(CN2CCN(c3n[nH]c(N)n3)CC2)cc(OC)c1OC`, the MABP [1] is reported as 132 mmHg and the HR [2] is reported as 440 beats min-1.
In the case of `Nc1n[nH]c(N2CCN(CC3CCCC3)CC2)n1`, the MABP [5] is reported as 117 mmHg, the HR [6] is reported as 440 beats min-1 and the MABP [1] is reported as 114 mmHg.
`Nc1n[nH]c(N2CCN(Cc3ccc(Cl)c(Cl)c3)CC2)n1` was tested, and the MABP [1] was 95 mmHg and the HR [2] was 330 beats min-1.
Work on `Cc1cc(C)c(CN2CCN(c3n[nH]c(N)n3)CC2)c(C)c1` yielded an MABP [1] of 137 mmHg and an HR [2] of 430 beats min-1.
For `Nc1n[nH]c(N2CCN(C(=O)c3ccc(-c4ccccc4)cc3)CC2)n1`, the MABP [1] was 138 mmHg and the HR [2] was 400 beats min-1.
`Nc1n[nH]c(N2CCN(CCCc3ccccc3)CC2)n1` was tested, and the MABP [5] was 95 mmHg, the HR [6] was 520 beats min-1 and the MABP [1] was 93 mmHg. For the same compound, the HR [2] was 380 beats min-1.
With `Nc1n[nH]c(N2CCN(Cc3ccncc3)CC2)n1` the MABP [1] was 142 mmHg and the HR [2] was 380 beats min-1.
`Nc1n[nH]c(N2CCN(Cc3ccco3)CC2)n1` was tested, and the HR [8] was 440 beats min-1, the MABP [5] was 102 mmHg and the HR [6] was 370 beats min-1. It also gave an MABP [1] of 114 mmHg, an MABP [9] of 115 mmHg and an HR [3] of 440 beats min-1. For the same compound, the HR [2] was 410 beats min-1 and the MABP [4] was 153 mmHg.
Compound `CC(C)(C)c1ccc(CN2CCN(c3n[nH]c(N)n3)CC2)cc1` has an MABP [1] of 130 mmHg and an HR [2] of 350 beats min-1.
`N#Cc1ccc(CN2CCN(c3nc(N)n[nH]3)CC2)cc1` gave an MABP [1] of 127 mmHg and an HR [2] of 420 beats min-1.
